Drawing on ChEMBL document CHEMBL1921775, “Phenolic glycosides from sugar maple (Acer saccharum) bark” (J Nat Prod, 2011), this text covers IC50 for 13 compounds.

SMILES strings stand for the structures. ≈ marks a conversion by molar mass, not a printed value. Bounds are passed on as bounds.

Assay [1] has as its system HCT-116. Nature of the assay: Cytotoxicity against human HCT116 cells after 72 hrs by MTS assay. The settings on record: HCT-116, 72 h. Type of assay: functional, cell-based. The method in brief:
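HCT-116 carcinoma cells in McCoy's 5A with 10% FBS, 1% nonessential amino acids, 2% HEPES and antibiotics, passages 26–35, 37 °C, 5% CO2. Samples were DMSO-solubilized by sonication and diluted in medium, final DMSO ≤0.5%. Cells were exposed for 72 h to six-point 4-fold dilutions. MTS plus phenazine methosulfate ran 3 h, with absorbance at 490 nm versus control wells. IC50 given as mean ± SD, three experiments.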
On the technique in general: Formazan colour is commonly taken as a measure of viable cells.

Assay [2] relates to Caco-2. Nature of the assay: Cytotoxicity against human Caco2 cells after 72 hrs by MTS assay. It counts as functional, cell-based. The settings on record: Caco-2, 72 h. The gist of the method:
(§1)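 Colon cells (Caco-2 adenocarcinoma, nontumorigenic CCD-18Co) in EMEM with 10% FBS, 1% nonessential amino acids, 1% L-glutamine and antibiotics, passages 26–35, 37 °C, 5% CO2. Samples were dissolved in DMSO by sonication and diluted in medium, with final DMSO ≤0.5%. Six-point 4-fold dilution series ran for 72 h. MTS/PMS was read at OD490 after 3 h. IC50 reported as mean ± SD of three experiments.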

Assay [3] in a line: Cytotoxicity against human CCD-18Co cells after 72 hrs by MTS assay. Type of assay: cell-based. The method in brief: as §1

On to `COc1cc([C@H]2OC[C@H]3[C@@H]2CO[C@@H]3c2cc(OC)c(O[C@@H]3O[C@H](CO)[C@@H](O)[C@H](O)[C@H]3O)c(OC)c2)cc(OC)c1O`, for which the IC50 in assay [1], in assay [2] and in assay [3] was less than 5 µg/mL each time.
For `COc1cc(CO)cc(OC)c1O[C@@H]1O[C@H](CO)[C@@H](O)[C@H](O)[C@H]1O`, the half-inhibitory concentration (IC50) in assay [1], in assay [2] and in assay [3] was less than 5 µg/mL in each case.
`COc1cc([C@@H]2Oc3c(OC)cc(CCCO)cc3[C@H]2CO)ccc1O[C@@H]1O[C@@H](C)[C@H](O)[C@@H](O)[C@H]1O`: the IC50 in assay [1], in assay [2] and in assay [3] was less than 5 µg/mL throughout.
Turning to `COc1cc(CO)ccc1O[C@@H]1O[C@H](CO[C@@H]2OC[C@](O)(CO)[C@H]2O)[C@@H](O)[C@H](O)[C@H]1O`, the IC50 in assay [1], in assay [2] and in assay [3] was less than 5 µg/mL throughout.
For the compound `COc1cc(O[C@@H]2O[C@H](CO[C@@H]3OC[C@](O)(CO)[C@H]3O)[C@@H](O)[C@H](O)[C@H]2O)cc(OC)c1OC`, the half-inhibitory concentration (IC50) in assay [1], in assay [2] and in assay [3] was less than 5 µg/mL each time.
`COc1cc(O[C@@H]2O[C@H](CO)[C@@H](O)[C@H](O)[C@H]2O)cc(OC)c1OC`: the IC50 in assay [1], in assay [2] and in assay [3] was less than 5 µg/mL throughout.
With `COc1cc([C@@H]2c3cc4c(cc3[C@@H](O[C@@H]3O[C@@H]5CO[C@@H](C)O[C@H]5[C@H](O)[C@H]3O)[C@H]3COC(=O)[C@H]23)OCO4)cc(OC)c1O` [ETOPOSIDE], the values for the half-inhibitory concentration (IC50) in assay [1], in assay [2] and in assay [3] were 9.9 µg/mL (≈ 16.8 µM), 9.4 µg/mL (≈ 16 µM) and 43.6 µg/mL (≈ 74.1 µM), respectively.
Taken in the same sequence, the figures for `COc1cc(C(=O)OC[C@H]2O[C@@H](Oc3ccc([C@@H]4Oc5c(OC)cc(CCCO)cc5[C@H]4CO)cc3OC)[C@H](O)[C@@H](O)[C@@H]2O)ccc1O` [SACCHARUMOSIDE A] were less than 5 µg/mL, less than 5 µg/mL and less than 5 µg/mL.
The matching figures for `COc1cc(C(=O)OC[C@H]2O[C@@H](Oc3ccc(CO)cc3OC)[C@H](O)[C@@H](O)[C@@H]2O)ccc1O` [SACCHARUMOSIDE B]: less than 5 µg/mL, less than 5 µg/mL and less than 5 µg/mL.
The matching figures for `COC(=O)c1cc(O[C@@H]2O[C@H](CO[C@@H]3OC[C@](O)(CO)[C@H]3O)[C@@H](O)[C@H](O)[C@H]2O)ccc1O` [SACCHARUMOSIDE C]: less than 5 µg/mL, less than 5 µg/mL and less than 5 µg/mL.
As for `COC(=O)c1cc(O[C@@H]2O[C@H](CO)[C@@H](O)[C@H](O)[C@H]2O[C@@H]2OC[C@](O)(CO)[C@H]2O)ccc1O` [SACCHARUMOSIDE D], the IC50 in assay [1], in assay [2] and in assay [3] was less than 5 µg/mL in each case.
In the case of `COc1cc2ccc(=O)oc2cc1O[C@@H]1O[C@H](CO)[C@@H](O)[C@H](O)[C@H]1O` [SCOPOLIN], the half-maximal inhibitory concentration (IC50) in assay [1], in assay [2] and in assay [3] was less than 5 µg/mL each time.
Take `COc1cc(CO)ccc1O[C@@H]1O[C@H](CO)[C@@H](O)[C@H](O)[C@H]1O` [VANILLOLOSIDE]: the IC50 in assay [1], in assay [2] and in assay [3] was less than 5 µg/mL in each case.

One may read the IC50 as the concentration at which inhibition is half-maximal.
